Measurements: PubChem BioAssay AID1217 (Sanford-Burnham Center for Chemical Genomics, 2008)
Hit rate of the full screen: of about 190,000 compounds, about 1,300 (0.68%) were called active. Shown is part of a subset that was picked to be rich in actives. Unmarked numbers belong to inactive results.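 How the source made its calls: active means primary screen inhibition at 20 µM above a set limit (cut at about 50% in these data); inactive means the rest.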

The compounds below were run on diaphorase (Clostridium kluyveri) (assay: diaphorase inhibitors and chemical oxidizers, primary screen, counter-screen for diaphorase-coupled primary assays, biochemical, uHTS, resorufin fluorescence (AID 1217;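 further: plate controls were DMSO with full reaction for no effect and wells lacking NADH for full effect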)). Settings: diaphorase resazurin-to-resorufin fluorescence, NADH, 16 min; at 20 µM; stronger effect = higher value.
In short: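 Assay system: diaphorase enzyme from Clostridium kluyveri. Quantity: enzyme working solution with 0.14 U/mL diaphorase. Schedule: reaction incubation of 16 min at room temperature. Technique: resorufin fluorescence, excitation 544 nm, emission 590 nm. Controls: No-NADH positive control and DMSO neutral control.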

Compound	inhibition
O=C(Cc1ccccc1)N1CCN(C2CCCCCC2)CC1	19.6%
COc1ccccc1N=C1SCCCN1C	7.6%
Cc1ccc2c(c1)=C/C(=C\c1c(O)[nH]c(=O)[nH]c1=O)C(=O)N=2	65.8% (active)
COc1ccc(-c2nn(CCC#N)cc2C(=O)O)cc1	0.1%
COc1ccccc1N=Nc1c(O)[nH]c(=S)[nH]c1=O	51.2% (active)
COc1ccccc1-n1c(O)c(C=NC2CC2)c(=O)[nH]c1=O	7.4%
CN(C)c1nc(N(C)C)nc(N(C#N)CCCl)n1	-15.8%
O=C1N=c2ccccc2=C/C1=C\c1c(O)[nH]c(=S)[nH]c1=O	20%
COc1cccc(N2C(=O)NC(=O)/C(=C\c3ccc([N+](=O)[O-])s3)C2=O)c1	27.2%
COc1ccc(NC(=O)c2cn(CCC#N)nc2-c2ccc([N+](=O)[O-])cc2)cc1	1.1%
